Reference: ChEMBL document CHEMBL1137735, “Novel 4H-1,3,4-oxadiazin-5(6H)-ones with hydrophobic and long alkyl chains: design, synthesis, and bioactive diversity on inhibition of monoamine oxidase, chitin biosynthesis and tumor cell” (Eur J Med Chem, 2009)
Activity calls are given as the source filed them. The calls are words filed in the database; no cut-off is given here.

Legend:
[1] = tested on: Saccharomyces cerevisiae; test: Inhibition of chitin synthase-mediated chitin synthesis in yeast at 250 uM by high throughput assay
In short: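 Yeast Saccharomyces cerevisiae cell extracts used as chitin synthase source in a modified non-radioactive chitin synthase assay; compounds screened at a single fixed level.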

[2] = tested on: A549; test: Cytotoxicity against human A549 cells by SRB assay; type: functional, cell-based
In short: (§1)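 Growth inhibition of human lung A-549 and prostate PC-3 cancer cell lines, read out by sulforhodamine B dye staining; IC50 taken as the concentration giving 50% inhibition.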

[3] = organism: Rattus norvegicus; test: Inhibition of rat brain mitochondrial MAO at 0.8 mmol/L by kynuramine fluorimetric assay
[4] = organism: Rattus norvegicus; test: Inhibition of rat brain mitochondrial MAO at 0.008 mmol/L by kynuramine fluorimetric assay
[5] = Inhibition of rat brain mitochondrial MAO by kynuramine fluorimetric assay
[6] = tested on: PC-3; test: Cytotoxicity against human PC3 cells by SRB assay; type: functional, cell-based; in short: as §1
[7] = organism: Rattus norvegicus; test: Inhibition of rat brain mitochondrial MAO at 0.08 mmol/L by kynuramine fluorimetric assay
[8] = tested on: Saccharomyces cerevisiae; test: Inhibition of chitin synthase-mediated chitin synthesis in yeast by high throughput assay
In short: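 Enzyme source is Saccharomyces cerevisiae cell extract, run in a modified non-radioactive chitin synthase assay; five serial dilutions per compound tested to follow concentration dependence.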

[9] = organism: Rattus norvegicus; test: Inhibition of rat brain mitochondrial MAO at 1 mmol/L by kynuramine fluorimetric assay
[10] = organism: Rattus norvegicus; test: Inhibition of rat brain mitochondrial MAO at 0.1 mmol/L by kynuramine fluorimetric assay
[11] = organism: Rattus norvegicus; test: Inhibition of rat brain mitochondrial MAO at 0.01 mmol/L by kynuramine fluorimetric assay

inhibition [1]	IC50 [5]	inhibition [9]	inhibition [10]	inhibition [11]	Compound	other results
Active	430 µM				CCc1ccc(C2=NN(CCC#N)C(=O)CO2)cc1	IC50 [2]: > 100 µM; inhibition [3]: 59.7%; inhibition [4]: 9.73%; IC50 [6]: > 100 µM; inhibition [7]: 25.5%
Active	420 µM				CCCCC(CCCC)N1N=C(c2ccc(Cl)cc2)OCC1=O	IC50 [2]: 24.8 µM; inhibition [3]: 58.8%; inhibition [4]: 11.2%; inhibition [7]: 28.2%
Active					CCCCC(CCCC)N1N=C(c2ccc3c(c2)OCO3)OCC1=O	
Active					CCCCC(CCCC)N1N=C(c2ccc(CC)cc2)OCC1=O	
Active	600 µM				CCCCC(CCCC)N1N=C(c2ccc3ccccc3c2)OCC1=O	IC50 [2]: > 100 µM; inhibition [3]: 54.6%; inhibition [4]: 12.8%; IC50 [6]: 42.5 µM; inhibition [7]: 20.3%
95%					CCCCOC(=O)CCN1N=C(c2cccc(C)c2)OCC1=O	inhibition [8]: Dose-dependent effect
	240 µM	71.2%	37%	2.8%	CCc1ccc(C(=O)NNCCC#N)cc1	
					C[C@@H]([C@H](N)C(=O)N[C@H](C(=O)O)[C@H]1O[C@@H](n2ccc(=O)[nH]c2=O)[C@H](O)[C@@H]1O)[C@H](O)c1ccc(O)cn1	inhibition [8]: Dose-dependent effect
		10.5%	3.52%	9.33%	CCCCC(CCCC)NNC(=O)c1ccc(Cl)cc1Cl	
Active					CCCCC(CCCC)N1N=C(c2cc(C)cc(C)c2)OCC1=O	
	2610 µM	28.6%	2.71%	7.52%	CCCCC(CCCC)NNC(=O)c1ccc(Cl)cc1	
		62.8%	13.8%	0%	CCCCC(CCCC)NNC(=O)c1ccc2c(c1)OCO2	
98%					CCCCC(CCCC)N1N=C(c2cccnc2OCC)OCC1=O	inhibition [8]: Dose-dependent effect
		21.7%	6.09%	0%	CCCCC(CCCC)NNC(=O)c1cccnc1OCC	
		14.2%	5.13%	6.4%	CCCCC(CCCC)NNC(=O)c1ccccc1Cl	
		33.1%	8.47%	0%	CCCCC(CCCC)NNC(=O)c1ccc2ccccc2c1	
Active					CCCCC(CCCC)N1N=C(c2ccc(Cl)cc2Cl)OCC1=O	
	2300 µM	35.5%	8.16%	4.67%	CCCCC(CCCC)NNC(=O)c1cc(OC)c(OC)c(OC)c1	
					N#CCCN1N=C(c2ccccc2)OCC1=O	Activity [1]: Active
Active	410 µM				CCCCC(CCCC)N1N=C(c2cc(OC)c(OC)c(OC)c2)OCC1=O	IC50 [2]: 9.91 µM; inhibition [3]: 61.4%; inhibition [4]: 14%; IC50 [6]: 14.4 µM; inhibition [7]: 23.5%

Compound	inhibition [1]	IC50 [5]	inhibition [9]	inhibition [10]	inhibition [11]	other results
O=C(NC(=O)c1c(F)cccc1F)Nc1ccc(Cl)cc1	inactive					
